High-throughput results from PubChem.
PglD DTNB: C. jejuni PglD acetyltransferase inhibitors, primary screen, biochemical, DTNB colorimetric, single point; UDP-N-acetylbacillosamine N-acetyltransferase PglD (Campylobacter jejuni); 0.098% of 360,000 active; inhibition, % at 12.5 µM; purified PglD enzyme, DTNB colorimetric CoA detection; in the data active means inhibition above about 16%, passing the limit was not always enough; inconclusive means no clear call, values can overlap the other calls
DENV2 CPE rescue: inhibitors of DENV2 cytopathic effect, primary screen, cell-based, plate reader, single concentration; DENV2-infected cells, cytopathic effect rescue; CPE inhibition, % at 9.99 µM; 1.7% of 350,000 active; in the data active means CPE inhibition above about 20%, passing the limit was not always enough; inconclusive means no clear call, values can overlap the other calls; tested in BHK-21 cells;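 further: 0% = median of neutral control wells and 100% = median of positive control wells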
FGF22 binding: binders of human FGF22 protein, primary screen, FGF22 synaptogenesis inhibitor project, biophysical, thermal shift, single point; Fibroblast growth factor 22 (Homo sapiens), Q9HCT0; recombinant FGF22 thermal shift, SYPRO orange fluorescence; percent of sucrose octasulfate shift, DMSO zero; activity (Tm shift, normalised), % at 9.99 µM; 1.5% of 340,000 active; AID 651658, 2012;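 active means mean Tm shift, scaled 0 neutral to 100 positive control, at about 1.3% or above, every replicate too, limit read from the data; inconclusive means no clear call, values can overlap the other calls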
Target sequence (Q9HCT0 whole entry, looked up): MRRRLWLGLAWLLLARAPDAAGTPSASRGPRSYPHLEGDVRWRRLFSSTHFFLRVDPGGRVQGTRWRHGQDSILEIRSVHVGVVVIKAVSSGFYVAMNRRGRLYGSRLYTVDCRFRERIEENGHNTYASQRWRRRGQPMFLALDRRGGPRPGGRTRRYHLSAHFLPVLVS
E-selectin induc: E-selectin induction in HUVECs, primary screen, imaging, HUVEC, immunofluorescence imaging, single point | P16581 | normalized: neutral wells 0, TNF-alpha wells 100 | activation, % at 7.58 µM | 0.37% of 260,000 active | AID 686992, 2013;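 active means mean E-selectin-positive cell signal at least 10% of the positive control, reached in at least 60% of replicates, without over 20% cell loss; inconclusive means no rule given, readout overlaps actives, possibly toxicity-flagged; inactive means the rest, including those meeting only one limit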
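assay system = HUVEC, human umbilical vein endothelial cells | input = 3,000 HUVEC seeded per well | medium = EGM-2 growth medium on 0.1% gelatin-coated wells | dosing = one compound dose added by pin transfer | signal = immunofluorescence imaging | read-out basis = % PE-positive cells | control set = TNF-alpha, DMSO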
XiGFP reactiv: activators of inactive X chromosome reactivation, primary screen, imaging, XiGFP fibroblasts, GFP high-content imaging, set 2. XiGFP mouse fibroblasts, % GFP-positive cells imaging, 3 d; cells co-treated with 5-aza-dC sensitizer; scaled so ellipticine positive control = 100%. activation, % at 7.58 µM. 0.055% of 360,000 active. AID 743238, 2013;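 active means mean normalized replicate activation at least 10% and every replicate at or above 10%; inconclusive means only one of the two criteria met; inactive means mean below 10% and not all replicates reach 10%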;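 further: 0% = median of on-plate neutral control wells and 100% = ellipticine 6 µM median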
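assay system = SV40-immortalized XiGFP fibroblast cells, line 68-5-11 | buffer or medium = DMEM plus 5-aza-dC sensitizer | doses = single-point pinned compound dosing | times = 3-day compound exposure, then 15 min fixation at room temperature | benchmarks = positive control ellipticine, 6 µM final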
Statin myotox sup: suppressors of statin myotoxicity in C2C12 myotubes, primary screen, cell-based, single point, plate reader; C2C12 myotubes + simvastatin, ATP luminescence, 48 h; scaled: DMSO 0, geranylgeraniol control 100; 0.78% of 330,000 active; rescue of ATP level, % at 7.49 µM;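 active means mean ATP rescue above about 67%, or every replicate alone reaching that limit, limit read from the data, passing the limit was not always enough; inconclusive means no clear call, values can overlap the other calls; inactive means mean under the limit and some replicate under it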;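 further: myotubes were challenged with 10 µM simvastatin during compound exposure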
The depositor's hits bear a star; ! = a repeat was not active. In the library only some 3.3% were active in any assay of this set; here they are far more common.

`Nc1nonc1C(=O)N/N=C/c1ccc(-c2cccc([N+](=O)[O-])c2)o1` gave PglD DTNB -4, E-selectin induc -1 and Statin myotox sup 176*.
Screening Cn1cc(C(CO)Cc2ccccc2)c2ccccc21 (stereo not given) returned PglD DTNB -3, DENV2 CPE rescue 25*, FGF22 binding 0, E-selectin induc 0, XiGFP reactiv 0 and Statin myotox sup 5.
Screening CCc1cccc2cc3c(N)c(C(=O)Nc4ccc(S(=O)(=O)N5CCCC5)cc4)sc3nc12 returned PglD DTNB 2, E-selectin induc -1 and XiGFP reactiv 89*.
For CN(C)CC(=O)N[C@@H]1CC[C@@H](CCNC(=O)C2CC2)O[C@@H]1CO the results were DENV2 CPE rescue 7, E-selectin induc 0 and XiGFP reactiv 0.
CC(C)NC(=O)N1CC[C@H]2[C@@H]1c1cc(Br)ccc1N(C)[C@H]2CO was read as PglD DTNB -1, DENV2 CPE rescue inconclusive, FGF22 binding 0, E-selectin induc 0, XiGFP reactiv 0 and Statin myotox sup -3.
For O=C(Nc1cccc(-n2cnnn2)c1)c1ccco1 the results were PglD DTNB 5 and Statin myotox sup 111*.
C[C@H](CO)N1C[C@H](C)[C@@H](CN(C)Cc2ccc(Oc3ccccc3)cc2)Oc2ccc(NC(=O)Nc3ccc(C(F)(F)F)cc3)cc2C1=O was read as PglD DTNB 1, DENV2 CPE rescue inconclusive, FGF22 binding 0, E-selectin induc 273*, XiGFP reactiv 0 and Statin myotox sup -1.
`C[C@H](NC(=O)C[C@H]1C=C[C@H](NC(=O)C2CCOCC2)[C@H](CO)O1)c1ccccc1` gave PglD DTNB -2, DENV2 CPE rescue -5, FGF22 binding 0, E-selectin induc 0, XiGFP reactiv 1 and Statin myotox sup -1.
CCOc1ccc(C(=O)NCC(c2ccco2)N2CCOCC2)cc1 (stereo not given) was read as PglD DTNB -3, DENV2 CPE rescue 26*, FGF22 binding 0 and XiGFP reactiv 0.
CC(C)(C)N1CC23CCC(C[C@@H]2C1=O)O3 (stereo not given in full) was read as PglD DTNB -2, DENV2 CPE rescue 39*, FGF22 binding 0, E-selectin induc 2, XiGFP reactiv 0 and Statin myotox sup 14.
For O=C(c1cccc(F)c1)N1C[C@H]2[C@@H](c3ccccc31)[C@H](CO)N2C(=O)C1CCCCC1 the results were PglD DTNB -3, DENV2 CPE rescue 14, E-selectin induc 0, XiGFP reactiv 0 and Statin myotox sup -24.
O=C1C(SCCO)=C(SCCO)C(=O)c2ccccc21 was read as PglD DTNB -2, DENV2 CPE rescue 1, FGF22 binding 0, E-selectin induc 10, XiGFP reactiv 88* and Statin myotox sup -108.
O=C(NCc1cccnc1)c1c(O)c2cccc3c2n(c1=O)CCC3 was read as DENV2 CPE rescue -1, FGF22 binding 43* and XiGFP reactiv 0.
`O=C(C[C@@H]1CC[C@@H](NC(=O)C2CCOCC2)[C@@H](CO)O1)NCc1ccccc1Cl` gave PglD DTNB 13, DENV2 CPE rescue 8, FGF22 binding 0, E-selectin induc 0, XiGFP reactiv 0 and Statin myotox sup 8.
Screening COc1ccc(S(=O)(=O)N(C(C)=O)c2ccc3oc(=O)sc3c2)cc1 returned PglD DTNB 0 and Statin myotox sup 87*.
CCc1nc2c(OCc3cccc(Cl)c3)cccn2c1N(C)C(=O)c1ccco1 was read as PglD DTNB -4, DENV2 CPE rescue 23*, FGF22 binding 0, E-selectin induc 0, XiGFP reactiv 0 and Statin myotox sup -33.
COCC(=O)N(C)C[C@H]1Oc2cc(C3=CCCC3)ccc2S(=O)(=O)N([C@@H](C)CO)C[C@H]1C was read as PglD DTNB 1, DENV2 CPE rescue inconclusive, E-selectin induc 0, XiGFP reactiv 0 and Statin myotox sup -10.
Screening C[C@@H]1CCCCO[C@H](CN(C)Cc2ccc3c(c2)OCO3)[C@@H](C)CN([C@H](C)CO)C(=O)c2cc(NC(=O)Nc3ccccc3)ccc2O1 returned PglD DTNB 0, DENV2 CPE rescue -3, FGF22 binding 0, E-selectin induc 0 and XiGFP reactiv 0.
Screening C[C@@H]1CN([C@H](C)CO)C(=O)Cc2cc(NC(=O)c3ccncc3)ccc2O[C@H]1CN(C)C(=O)Nc1ccc(C(F)(F)F)cc1 returned PglD DTNB 1, DENV2 CPE rescue 23*, FGF22 binding 0, E-selectin induc 20, XiGFP reactiv 0 and Statin myotox sup -1.
Screening O=C(c1cccc(F)c1)N1CCCCN2[C@H](CO)[C@H](c3ccc(-c4ccncc4)cc3)[C@@H]2C1 returned PglD DTNB 7, DENV2 CPE rescue 22*, FGF22 binding 0, E-selectin induc 0 and XiGFP reactiv 0.
Screening CC1(C)OC(=O)C2=C(C[C@@H](C3CC3)O[C@@H]2C2CC2)O1 returned DENV2 CPE rescue 61*, FGF22 binding 0, E-selectin induc 0 and XiGFP reactiv 0.
Screening C[C@@H]1CCCCO[C@H](CN(C)C(=O)CCC(F)(F)F)[C@@H](C)CN([C@H](C)CO)C(=O)c2cc(NC(=O)Nc3ccc4c(c3)OCO4)ccc2O1 returned PglD DTNB -4, DENV2 CPE rescue 19, FGF22 binding 0, E-selectin induc 0, XiGFP reactiv 0 and Statin myotox sup -10.
For COc1ccc(N(C(=O)CCl)C(C(=O)NCCc2ccccc2)c2cccs2)cc1 (stereo not given) the results were PglD DTNB 5, DENV2 CPE rescue 2, FGF22 binding 43*, XiGFP reactiv 5 and Statin myotox sup -271.
